Experimental data reported in ChEMBL document CHEMBL5356941, “Synthesis, activity and metabolic stability of propan-2-one substituted tetrazolylalkanoic acids as dual inhibitors of cytosolic phospholipase A2α and fatty acid amide hydrolase” (RSC Med Chem, 2023).
In brackets after ≈: the same amount, converted by molar mass.

Tests used:
[1] = Inhibition of porcine platelets cPLA2 alpha using 1-stearoyl-2-arachidonoyl-sn-glycero-3-phosphocholine as substrate incubated for 60 mins by RP-HPLC analysis; set-up: species or system Sus scrofa
Outline: (§1)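 Stopped with acetonitrile/methanol/0.1 M EDTA containing internal standard and NDGA; released arachidonic acid measured by RP-HPLC, UV 200 nm, after online SPE, with vs without compound. IC50s are means of at least two independent determinations.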

[2] = target: T1, Fatty-acid amide hydrolase 1 (Rattus norvegicus, UniProt P97612); assay: Inhibition of rat brain microsome FAAH using N-(2-hydroxyethyl)-4-pyren-1-ylbutanamide as substrate incubated for 60 mins by RP-HPLC analysis; format: microsomes
T1 sequence (P97612 whole entry): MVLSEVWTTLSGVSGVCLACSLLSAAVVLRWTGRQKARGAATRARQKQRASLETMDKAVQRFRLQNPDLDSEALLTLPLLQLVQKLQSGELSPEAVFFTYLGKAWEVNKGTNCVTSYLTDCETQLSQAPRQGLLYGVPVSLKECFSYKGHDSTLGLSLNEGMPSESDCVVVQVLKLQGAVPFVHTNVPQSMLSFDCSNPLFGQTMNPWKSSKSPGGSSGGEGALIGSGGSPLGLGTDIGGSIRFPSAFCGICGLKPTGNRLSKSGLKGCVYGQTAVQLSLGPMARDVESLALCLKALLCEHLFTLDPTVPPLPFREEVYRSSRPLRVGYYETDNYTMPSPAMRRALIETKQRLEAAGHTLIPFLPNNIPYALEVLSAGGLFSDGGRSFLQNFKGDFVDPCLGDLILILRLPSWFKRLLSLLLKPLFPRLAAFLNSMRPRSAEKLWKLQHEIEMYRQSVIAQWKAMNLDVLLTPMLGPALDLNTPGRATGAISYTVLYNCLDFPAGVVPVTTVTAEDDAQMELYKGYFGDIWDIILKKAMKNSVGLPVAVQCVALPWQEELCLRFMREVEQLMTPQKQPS

[3] = Metabolic stability in rat liver S9 fraction assessed as parent compound remaining at 20 uM after 30 mins in presence of NADPH by RP-HPLC analysis; format: ADME, subcellular; settings: read-out: Stability
Outline: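 Compounds (final 20 μM) incubated aerobically with rat liver S9 fraction with or without NADPH (final 1 mM); stopped after 30 min. Percent parent remaining measured by reversed-phase HPLC with UV or MS detection; means of independent duplicates.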

Platelet = assay: Inhibition of porcine platelets cPLA2 alpha at 10 uM using 1-stearoyl-2-arachidonoyl-sn-glycero-3-phosphocholine as substrate incubated for 60 mins by RP-HPLC analysis relative to control; format: cell-based; settings: Sus scrofa; outline: as §1
[4] = Lipophilicity, logP of compound by RP-HPLC analysis; format: physicochemical
[5] = target: T2, Cytosolic phospholipase A2 (Homo sapiens, UniProt P47712); assay: Inhibition of cPLA2 alpha (unknown origin)
T2 sequence (P47712 whole entry): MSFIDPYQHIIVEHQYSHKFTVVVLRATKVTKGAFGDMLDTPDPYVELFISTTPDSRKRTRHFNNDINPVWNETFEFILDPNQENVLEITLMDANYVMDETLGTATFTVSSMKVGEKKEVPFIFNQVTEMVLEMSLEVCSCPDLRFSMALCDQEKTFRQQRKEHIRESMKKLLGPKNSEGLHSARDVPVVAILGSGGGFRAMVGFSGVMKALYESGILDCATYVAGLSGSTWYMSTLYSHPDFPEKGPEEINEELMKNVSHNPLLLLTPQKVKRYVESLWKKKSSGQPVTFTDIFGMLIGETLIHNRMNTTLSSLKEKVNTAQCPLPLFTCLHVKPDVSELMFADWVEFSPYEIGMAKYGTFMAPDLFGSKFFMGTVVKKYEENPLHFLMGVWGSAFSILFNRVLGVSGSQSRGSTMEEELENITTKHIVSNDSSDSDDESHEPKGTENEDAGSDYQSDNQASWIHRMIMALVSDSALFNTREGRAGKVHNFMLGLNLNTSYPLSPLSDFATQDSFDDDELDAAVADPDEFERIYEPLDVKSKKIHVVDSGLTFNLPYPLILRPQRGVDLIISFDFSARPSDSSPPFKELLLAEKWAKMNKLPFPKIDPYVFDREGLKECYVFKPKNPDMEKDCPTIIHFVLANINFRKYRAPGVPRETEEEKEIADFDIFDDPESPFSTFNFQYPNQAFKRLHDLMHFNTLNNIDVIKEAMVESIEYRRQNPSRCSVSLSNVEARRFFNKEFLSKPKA
Outline: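 Stopped with acetonitrile/methanol/0.1 M EDTA containing internal standard and NDGA. Released arachidonic acid quantified by reversed-phase HPLC, UV 200 nm, after online SPE; IC50 as mean of ≥2 independent determinations.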

[6] = Aqueous solubility of the compound in PBS at pH 7.4 incubated for 20 hrs by RP-HPLC analysis; format: physicochemical; settings: buffer, pH 7.4, 20 h
Outline: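 Thermodynamic solubility: 1 mg test compound in 2 mL PBS (0.01 M, pH 7.4), bath-sonicated 10 min, shaken 20 h at room temperature, centrifuged; acetonitrile added to an aliquot of clear supernatant and dissolved compound quantified by reversed-phase HPLC with UV at 240 nm.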

[7] = target: T3, Fatty-acid amide hydrolase 1 (Rattus norvegicus) (UniProt P97612); assay: Inhibition of rat brain microsome FAAH at 10 uM using N-(2-hydroxyethyl)-4-pyren-1-ylbutanamide as substrate incubated for 60 mins by RP-HPLC analysis relative to control; format: microsomes
T3 sequence (whole entry): T1 sequence (P97612 whole entry)
Outline: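 Rat brain microsomes incubated with N-(2-hydroxyethyl)-4-pyren-1-ylbutanamide (final 100 μM) in PBS containing 0.20% Triton X-100. Reaction stopped after 60 min with acetonitrile/methanol containing 6-pyren-1-ylhexanoic acid as internal standard; released 4-pyren-1-ylbutanoic acid quantified by reversed-phase HPLC with fluorescence detection, with vs without compound. IC50s are means of at least two independent determinations.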

Structure (SMILES) | IC50 [1] | IC50 [2] | remaining at 0.5 h, 20 µM [3] | other results
CCCCCCc1ccc(OCC(=O)Cn2nnc(CCC(=O)O)n2)cc1 | 36 nM | 23 nM |  | logP [4]: 4.2
CCCCCCOc1ccc(OC(C)C(=O)Cn2nnc(CCC(=O)O)n2)cc1 (stereo not drawn) | 190 nM | 34 nM |  | 
CC(C)Cc1ccc(C(C)C(=O)O)cc1 (stereo not drawn) [IBUPROFEN] |  |  |  | logP [4]: 3.2
CCCCCCCCc1ccc(OCC(=O)Cn2ccc3cc(C(=O)O)ccc32)cc1 |  |  |  | IC50 [5]: 24 nM
O=C(O)CCc1nnn(CC(=O)COc2ccc(Oc3ccccc3)cc2)n1 | 170 nM | 54 nM | < 5% | logP [4]: 2.2
COc1ccc2c(c1)c(CC(=O)O)c(C)n2C(=O)c1ccc(Cl)cc1 [INDOMETHACIN] |  |  |  | solubility [6]: 246 µg/mL (≈ 688 µM)
CCCCCCCCCCOc1ccc(OCC(=O)COc2ccc(C(=O)O)cc2)cc1 |  |  |  | IC50 [5]: 7 nM
CC(Oc1ccc(Oc2ccccc2)cc1)C(=O)Cn1nnc(CCC(=O)O)n1 (stereo not drawn) | 540 nM | 44 nM | < 5% | 
O=C(O)CCc1cn(CC(=O)COc2ccc(Oc3ccccc3)cc2)nn1 | 850 nM | 130 nM | < 5% | 
CCCCCCCCc1ccc(OCC(=O)Cn2nnc(CCC(=O)O)n2)cc1 | 19 nM |  |  | logP [4]: 5.5
O=C(O)CCCc1nnnn1CC(=O)COc1ccc(Oc2ccccc2)cc1 | 3300 nM | 170 nM | 36% | 
CCCCCCOc1ccc(OCC(=O)C(C)n2nnc(CCCC(=O)O)n2)cc1 (stereo not drawn) | 250 nM | 750 nM |  | 
CCCCc1ccc(OCC(=O)Cn2nnc(CCC(=O)O)n2)cc1 | 260 nM | 27 nM |  | logP [4]: 3
CCCCCCOc1ccc(OC(C)C(=O)Cn2nnc(CCCC(=O)O)n2)cc1 (stereo not drawn) | 500 nM | 34 nM |  | 

Continued, in another order:

IC50 [1] | IC50 [2] | remaining at 0.5 h, 20 µM [3] | Structure (SMILES) | other results
> 10000 nM | 94 nM | < 5% | O=C(O)CCc1nnn(CC(=O)C2CCc3cc(-c4ccccc4)ccc3O2)n1 (stereo not drawn) | inhibition (Platelet): 34%
730 nM | 43 nM | < 5% | CC(Oc1ccc(Oc2ccccc2)cc1)C(=O)Cn1nnc(CCCC(=O)O)n1 (stereo not drawn) | 
4800 nM | 170 nM | 71% | CC(Oc1ccc(Oc2ccccc2)cc1)C(=O)Cn1nnnc1CCCC(=O)O (stereo not drawn) | 
280 nM | 54 nM | < 5% | O=C(O)CCCc1nnn(CC(=O)COc2ccc(Oc3ccccc3)cc2)n1 | 
47 nM | 32 nM |  | CCCCCCOc1ccc(OCC(=O)Cn2nnc(CCC(=O)O)n2)cc1 | logP [4]: 3.7
45 nM | 32 nM |  | CC(C)CCCOc1ccc(OCC(=O)Cn2nnc(CCC(=O)O)n2)cc1 | logP [4]: 3.6
180 nM | > 10000 nM |  | CCCCCCOc1ccc(OCC(=O)C(C)n2nnc(CCC(=O)O)n2)cc1 (stereo not drawn) | inhibition [7]: 31%
3100 nM | 170 nM | 29% | CC(Oc1ccc(Oc2ccccc2)cc1)C(=O)Cn1cc(CCC(=O)O)nn1 (stereo not drawn) | 
3000 nM | 2100 nM | 52% | O=C(O)CCc1nnnn1CC(=O)COc1ccc(Oc2ccccc2)cc1 | 
> 10000 nM | 880 nM | 86% | CC(Oc1ccc(Oc2ccccc2)cc1)C(=O)Cn1nnnc1CCC(=O)O (stereo not drawn) | inhibition (Platelet): 39%
